This note sets out measurements from ChEMBL document CHEMBL1157464, “1-[(3-Aryloxy-3-aryl)propyl]-1H-imidazoles, new imidazoles with potent activity against Candida albicans and dermatophytes. Synthesis, structure-activity relationship, and molecular modeling studies” (J Med Chem, 2008).

For data set [1], the system named is Arthrodermataceae. Put plainly: Antifungal activity against dermatophytes at 28 degC after 48 to 96 hrs by broth microdilution test.
Data set [2] is described as follows: Therapeutic index, ratio of CC50 for human K562 cells to MIC90 for Candida albicans ATCC 10261. It is filed as cell-based. A digest of the protocol:
(§1)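 Therapeutic index calculated as CC50 in the given cell line divided by MIC90.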

Data set [3] in a line: Therapeutic index, ratio of CC50 for human U937 cells to MIC90 for Candida albicans ATCC 10261. The class given is cell-based, U-937. The procedure, abridged: as §1
Data set [4] relates to Candida albicans. Put plainly: Antifungal activity against fluconazole-resistant Candida albicans isolated from oropharyngeal or vaginal disease patient after 48 hrs by broth microdilution test. The class given is functional. Background: In broth dilution the organism is exposed to a series of concentrations in liquid medium.
For data set [5], the system named is Arthrodermataceae. Description: Antifungal activity against dermatophytes at 28 degC after 5 days by broth microdilution test.
Data set [6] concerns Candida parapsilosis. Description: Antifungal activity against Candida parapsilosis ATCC 22019 at 35 degC after 48 hrs by broth microdilution test. The class given is functional. The following applies: Lodderomyces parapsilosis, ATCC 22019, 48 h. A digest of the protocol:
(§2)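 Broth microdilution per NCCLS M27-A2. Stocks in 100% DMSO, diluted in RPMI 1640 with 0.165 M MOPS at pH 7.0; final range 0.25–128 µg/mL. Inoculum 1000–5000 cells/mL from SDA subcultures. […] C. parapsilosis ATCC22019 served as QC strain.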

The nature of data set [7]: Cytotoxicity against human U937 cells assessed as reduction of cell viability after 24 hrs by MTT assay. It is filed as cell-based, U-937. A digest of the protocol:
(§3)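 U937 and K562 cells, from ATCC, plated at 5 × 10^4/mL in phenol-red-free RPMI-1640 with 20% FBS and penicillin/streptomycin. Compounds added 2 h later at 25–100 µg/mL, then 24 h at 37 °C. MTT at 1 mg/mL for 3 h, formazan dissolved in isopropanol with 0.1 N HCl, absorbance read at 570 nm. CC50 is the concentration reducing viability by 50% versus the drug-free control.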
Background: Formazan colour is commonly taken as a measure of viable cells.

The nature of data set [8]: Cytotoxicity against human K562 cells after assessed as reduction of cell viability 24 hrs by MTT assay. It is filed as cell-based. The procedure, abridged:
as §3

In data set [9] the test system is Arthrodermataceae. Put plainly: Antifungal activity against dermatophytes at 28 degC after 7 days by broth microdilution test. The following applies: 168 h. It is filed as functional. A digest of the protocol: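 Ten clinical isolates (two M. canis, five M. gypseum, three T. mentagrophytes) tested by NCCLS M38-A broth microdilution in MOPS-buffered RPMI 1640, pH 7.0, over 0.25–128 µg/mL. Conidial/hyphal suspension from PDA slants (28 °C, 7 days) adjusted to 65–70% transmittance at OD530, then diluted 1:50.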

Data set [10] concerns Candida albicans. Put plainly: Antifungal activity against Candida albicans ATCC 10261 at 35 degC after 48 to 96 hrs by broth microdilution test. It is filed as functional. A digest of the protocol:
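Minimal fungicidal concentration for Candida. […] MFC is the lowest concentration allowing fewer than two colonies (99% killing).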

The subject of data set [11] is Candida albicans. Description: Antifungal activity against fluconazole-sensitive Candida albicans Fe40 at 35 degC after 48 hrs by broth microdilution test. It is filed as functional. A digest of the protocol: as §2
Data set [12] relates to Candida albicans. Put plainly: Antifungal activity against Candida albicans ATCC 10261 at 35 degC after 48 hrs by broth microdilution test. The settings on record: Candida albicans, ATCC 10261, 48 h. The class given is functional. A digest of the protocol:
as §2

A word on the MIC: it is the lowest concentration that inhibits growth of the organism. The MFC is the lowest tested concentration that kills the fungus rather than only halting it. As usually defined, the CC50 is the concentration at which the toxic effect on the cells reaches its halfway point. As usually defined, the MIC50 is the lowest concentration that inhibits either 50% of growth or 50% of the strains tested, depending on the study. One may read the MIC90 as an inhibitory concentration at the 90% level, which refers to growth in some studies and to a panel of isolates in others.

≈ marks a conversion by molar mass, not a printed value.

In the case of `CC(=O)N1CCN(c2ccc(OCC3COC(Cn4ccnc4)(c4ccc(Cl)cc4Cl)O3)cc2)CC1` (stereo not given) [KETOCONAZOLE], the MFC50 in data set [1] came out at 8 µg/mL (≈ 15.1 µM); in [10] it was 16 µg/mL (≈ 30.1 µM). The selectivity ratio in data set [2] was determined as 12.8; in [3], 15.6. In addition, the MIC in data set [4] is 20 µg/mL (≈ 37.6 µM); in [6] (read-out: MIC), 0.06 µg/mL (≈ 0.113 µM); in data set [9], 1.6 µg/mL (≈ 3.01 µM); in data set [11], 4 µg/mL (≈ 7.53 µM); in [12] (read-out: MIC) it was 5.9 µg/mL (≈ 11.1 µM). The MFC90 in data set [5] was 8 µg/mL (≈ 15.1 µM); in data set [10], 32 µg/mL (≈ 60.2 µM). For the same compound, the minimum fungicidal concentration (MFC) was 6.6 µg/mL (≈ 12.4 µM) in data set [5] (Arthrodermataceae); 0.5 µg/mL (≈ 0.941 µM) in [6] (read-out: MFC); 16.3 µg/mL (≈ 30.7 µM) in data set [10] (Candida albicans, ATCC 10261, read-out: MFC). Further, the CC50 at 24 h in data set [7] was determined as 125 µM; in data set [8], 102 µM. The MIC50 stood at 1 µg/mL (≈ 1.88 µM) in [9] and 4 µg/mL (≈ 7.53 µM) in data set [12] (read-out: MIC50). The MIC90 in data set [9] was determined as 2 µg/mL (≈ 3.76 µM); in data set [12] (read-out: MIC90), 8 µg/mL (≈ 15.1 µM).
